Experimental data from ChEMBL document CHEMBL4196009, “Novel vitexin-inspired scaffold against leukemia” (Eur J Med Chem, 2018).

What was measured:
KOPN-8 [1] = assay: Induction of apoptosis in human KOPN8 cells assessed as early apoptotic cells at 5 uM after 24 hrs by Annexin V-FITC/propidium iodide staining-based flow cytometry (reference value: 0.1%); format: functional
Method in brief: (§1)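 KOPN-8 cells treated 24 h alongside a DMSO vehicle and a staurosporine (2.0 µM) positive control. Apoptosis was scored by FITC Annexin V / propidium iodide flow cytometry with quadrant gating (early, late apoptotic). DNA content was measured by PI staining to give the percentage of cells in G0/G1, S and G2/M. Groups were compared by t-test; error bars are SD.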

KOPN-8 [2] = assay: Effect on c-Myc expression in human KOPN8 cells at 0.5 uM after 3 hrs by Western blot analysis relative to control; format: functional
KOPN-8 [3] = assay: Effect on c-Myc expression in human KOPN8 cells at 0.5 uM after 24 hrs by Western blot analysis relative to control; format: functional
[4] = molecular target: T1, Retinoblastoma-associated protein (Homo sapiens) (UniProt P06400); assay: Inhibition of Rb phosphorylation in human KOPN8 cells assessed as ratio of phosphorylated Rb to total Rb levels at 0.5 uM after 24 hrs by Western blot analysis relative to control; format: cell-based
T1 sequence (whole entry): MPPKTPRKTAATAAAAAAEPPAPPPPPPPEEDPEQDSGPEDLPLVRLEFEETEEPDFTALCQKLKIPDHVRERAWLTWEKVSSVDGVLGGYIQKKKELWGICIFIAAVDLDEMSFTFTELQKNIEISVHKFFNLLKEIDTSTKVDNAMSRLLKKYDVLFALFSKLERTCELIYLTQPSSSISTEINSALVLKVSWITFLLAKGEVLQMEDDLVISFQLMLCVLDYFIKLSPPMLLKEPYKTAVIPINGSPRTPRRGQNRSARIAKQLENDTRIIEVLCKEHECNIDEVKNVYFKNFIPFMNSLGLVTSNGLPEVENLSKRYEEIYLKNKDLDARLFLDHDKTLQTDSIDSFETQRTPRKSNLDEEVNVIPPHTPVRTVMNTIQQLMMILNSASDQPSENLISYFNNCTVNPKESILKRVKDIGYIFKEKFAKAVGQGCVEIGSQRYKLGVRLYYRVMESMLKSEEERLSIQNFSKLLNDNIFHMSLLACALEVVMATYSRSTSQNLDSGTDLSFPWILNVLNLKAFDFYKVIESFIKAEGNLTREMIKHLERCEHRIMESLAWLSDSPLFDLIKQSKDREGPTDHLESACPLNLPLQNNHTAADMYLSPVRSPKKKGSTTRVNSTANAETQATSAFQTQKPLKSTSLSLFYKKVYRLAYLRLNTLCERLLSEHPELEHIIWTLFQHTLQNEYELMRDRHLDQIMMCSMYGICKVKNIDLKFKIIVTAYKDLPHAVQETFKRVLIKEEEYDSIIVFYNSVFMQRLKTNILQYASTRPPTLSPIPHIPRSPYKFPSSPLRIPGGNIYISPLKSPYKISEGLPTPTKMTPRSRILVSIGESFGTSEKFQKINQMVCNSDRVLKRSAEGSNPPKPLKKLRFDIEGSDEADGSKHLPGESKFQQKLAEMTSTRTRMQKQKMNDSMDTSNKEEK
Method in brief: (§2)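 KOPN-8 cells were exposed to compound for 3 h and 24 h, with or without N-acetylcysteine added to a parallel set as antioxidant. Lysates were analysed by Western blot for cleaved PARP, Mcl-1, Ser-2-phosphorylated RNAPII CTD, cMyc, total Rb and pRb. Signals were compared against controls for dose-dependent change.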

KOPN-8 [5] = assay: Induction of apoptosis in human KOPN8 cells assessed as early apoptotic cells at 10 uM after 24 hrs by Annexin V-FITC/propidium iodide staining-based flow cytometry (reference value: 0.1%); format: functional; method in brief: as §1
MDA-MB-231 = assay: Cell cycle arrest in human MDA-MB-231 cells assessed as accumulation at S phase at 20 uM after 24 hrs by propidium iodide staining-based flow cytometry (reference value: 20.15%); format: functional
KOPN-8 [6] = assay: Induction of apoptosis in human KOPN8 cells assessed as upregulation of cleaved PARP level after 3 to 24 hrs by Western blot analysis; format: functional, cell-based; method in brief: as §2
KOPN-8 [7] = assay: Induction of apoptosis in human KOPN8 cells assessed as effect on Mcl-1 level at 30 uM after 3 hrs by Western blot analysis relative to control; format: functional; method in brief: as §2
KOPN-8 [8] = assay: Induction of apoptosis in human KOPN8 cells assessed as effect on Mcl-1 level at 10 uM after 24 hrs by Western blot analysis relative to control; format: functional
Method in brief: (§3)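 KOPN-8 cells were treated at 10–100 µM final, with or without N-acetylcysteine co-addition, for 3 h and 24 h. Lysates were analysed by Western blot for PARP cleavage, Mcl-1, phospho-Ser2 RNAPII CTD, c-Myc, total Rb and pRb. Levels are relative to the vehicle control.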

KOPN-8 [9] = assay: Induction of apoptosis in human KOPN8 cells assessed as effect on Mcl-1 level at 30 uM pre-treated with NAC for 1 hr and measured after 24 hrs by Western blot analysis relative to control; format: functional; method in brief: as §2
Homo sapiens [10] = species: Homo sapiens; assay: Inhibition of RNA polymerase 2 C-terminal domain phosphorylation at Ser2 residue in human KOPN8 cells at 30 uM pre-treated with NAC for 1 hr and measured after 3 hrs by Western blot analysis relative to control; format: cell-based; method in brief: as §2
Homo sapiens [11] = species: Homo sapiens; assay: Inhibition of RNA polymerase 2 C-terminal domain phosphorylation at Ser2 residue in human KOPN8 cells at 100 uM pre-treated with NAC for 1 hr and measured after 3 hrs by Western blot analysis relative to control; format: cell-based; method in brief: as §2
Homo sapiens [12] = species: Homo sapiens; assay: Inhibition of RNA polymerase 2 C-terminal domain phosphorylation at Ser2 residue in human KOPN8 cells at 10 uM pre-treated with NAC for 1 hr and measured after 24 hrs by Western blot analysis relative to control; format: cell-based; method in brief: as §2
KOPN-8 [13] = assay: Effect on c-Myc expression in human KOPN8 cells at 100 uM pre-treated with NAC for 1 hr and measured after 3 hrs by Western blot analysis relative to control; format: functional
KOPN-8 [14] = assay: Effect on c-Myc expression in human KOPN8 cells at 10 uM after 24 hrs by Western blot analysis relative to control; format: functional; method in brief: as §3
KOPN-8 [15] = assay: Effect on c-Myc expression in human KOPN8 cells at 100 uM after 24 hrs by Western blot analysis relative to control; format: functional; method in brief: as §3
[16] = molecular target: T1, Retinoblastoma-associated protein (Homo sapiens); assay: Inhibition of Rb phosphorylation in human KOPN8 cells assessed as ratio of phosphorylated Rb to total Rb levels at 30 uM after 24 hrs by Western blot analysis relative to control; format: cell-based
Method in brief: (§4)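 KOPN-8 pre-B ALL cells were treated for 3 h and 24 h, with or without N-acetyl cysteine added to a parallel set of cells as an antioxidant/ROS quencher. Lysates were analysed by Western blot for phosphorylated Rb and total Rb. The same blots also probed PARP cleavage, Mcl-1, Ser-2-phosphorylated RNAPII CTD and cMyc.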

[17] = molecular target: T1, Retinoblastoma-associated protein (Homo sapiens); assay: Inhibition of Rb phosphorylation in human KOPN8 cells assessed as ratio of phosphorylated Rb to total Rb levels at 100 uM after 24 hrs by Western blot analysis relative to control; format: cell-based; method in brief: as §4

fold change (FC) [4]	fold change (FC) [16]	fold change (FC) [17]	Structure (SMILES)	Activity (KOPN-8 [1])	fold change (FC) (KOPN-8 [2])	fold change (FC) (KOPN-8 [3])	Activity (KOPN-8 [5])	Activity (MDA-MB-231)	Activity (KOPN-8 [6])	fold change (FC) (KOPN-8 [7])	fold change (FC) (KOPN-8 [8])	fold change (FC) (KOPN-8 [9])	fold change (FC) (Homo sapiens [10])	fold change (FC) (Homo sapiens [11])	fold change (FC) (Homo sapiens [12])	fold change (FC) (KOPN-8 [13])	fold change (FC) (KOPN-8 [14])	fold change (FC) (KOPN-8 [15])
0.9	–	–	CN(C)C(=O)c1cc2cnc(Nc3ccc(N4CCNCC4)cn3)nc2n1C1CCCC1 [RIBOCICLIB]	0.5%	1	1.2	–	–	–	–	–	–	–	–	–	–	–	–
–	1	1	COc1ccc(-c2c(I)c(=O)c3c(OC)cc(OC)cc3n2S(=O)(=O)c2ccc(OC)cc2)cc1	–	–	–	0.2%	17.81%	Dose-dependent effect	0.6	1.1	0.7	0.9	1.6	1.5	0.5	1.3	0.1
